From ChEMBL document CHEMBL4689842, “EUbOPEN Chemogenomics Library wave 1” (2021)
“And” between values parts separate entries of the source, which are not always exact repeats. Equal values may be shown once.

System: HEK-293T
Experiment: Multiplex assay against HEK293T;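 as to Population Tubulin-Different-Phenotype (%): share of the cells with healthy nuclei that show this phenotype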
Type: toxicity, cell-based
Conditions: human
Method in brief: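 Imaging took place on a CQ1 microscope at 37°C and 5% CO2 once compound had been added to live cells stained at seeding with Hoechst33342, BioTracker Green Microtubule Cytoskeleton Dye, MitoTracker Red and Annexin V Alexa Fluor 680. CellPathfinder machine-learning gating classed cells as Hoechst high-intensity objects or normal cells, classed normal cells as having healthy, pyknosed or fragmented nuclei, and classed pyknosed cells as mitotic or apoptotic. Tubulin, mitochondrial-mass and membrane-permeability phenotypes are per cents of the healthy-nucleus cells.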

[1] = 12 h, 1 µM, compound concentration 1 uM, replicate 1
[2] = 12 h, 1 µM, compound concentration 1 uM, replicate 2
[3] = 12 h, 10 µM, compound concentration 10 uM, replicate 1
[4] = 12 h, 10 µM, compound concentration 10 uM, replicate 2
[5] = 24 h, 1 µM, compound concentration 1 uM, replicate 1
[6] = 24 h, 1 µM, compound concentration 1 uM, replicate 2
[7] = 24 h, 10 µM, compound concentration 10 uM, replicate 1
[8] = 24 h, 10 µM, compound concentration 10 uM, replicate 2

CC(=O)O[C@H]1C(=O)[C@@]2(C)[C@H]([C@H](OC(=O)c3ccccc3)[C@]3(O)C[C@H](OC(=O)[C@H](O)[C@@H](NC(=O)c4ccccc4)c4ccccc4)C(C)=C1C3(C)C)[C@]1(OC(C)=O)CO[C@@H]1C[C@@H]2O [PACLITAXEL] was tested, and the “Population Apoptotic (%)” value [1] was 21% and 24%, the “Population Fragmented Nuclei (%)” value [1] was 12% and 13% and the “Population Healthy Nuclei (%)” value [1] was 71% and 68%. For the same compound, the “Population Hoechst High Intensity Objects (%)” value [1] was 10% and 14%, the “Population Membrane Permeable-Phenotype (%)” value [1] was 4% and the “Population Mitochondria Different-Phenotype (%)” value [1] was 3% and 4%. The “Population Mitotic Cells (%)” value [1] was 78% and 75%, the “Population Normal (%)” value [1] was 89% and 85% and the “Population Pyknosed Nuclei (%)” value [1] was 15% and 18%. For the same compound, the “Population Tubulin-Different-Phenotype (%)” value [1] was 2%, the “Population Apoptotic (%)” value [2] was 7% and 10% and the “Population Fragmented Nuclei (%)” value [2] was 10% and 8%. For the same compound, the “Population Healthy Nuclei (%)” value [2] was 85% and 87%, the “Population Hoechst High Intensity Objects (%)” value [2] was 1% and the “Population Membrane Permeable-Phenotype (%)” value [2] was 1% and 0%. The “Population Mitochondria Different-Phenotype (%)” value [2] was 5%, the “Population Mitotic Cells (%)” value [2] was 92% and 89% and the “Population Normal (%)” value [2] was 98%. For the same compound, the “Population Pyknosed Nuclei (%)” value [2] was 3% and 4%, the “Population Apoptotic (%)” value [3] was 23% [middle of 4 runs] and the “Population Fragmented Nuclei (%)” value [3] was 15% and 13% and 11% and 10%. The “Population Healthy Nuclei (%)” value [3] was 69% and 72% and 76% and 75%, the “Population Hoechst High Intensity Objects (%)” value [3] was 11% and 7% and 8% and the “Population Membrane Permeable-Phenotype (%)” value [3] was 8% and 5% and 4%. For the same compound, the “Population Mitochondria Different-Phenotype (%)” value [3] was 5% and 4% and 3%, the “Population Mitotic Cells (%)” value [3] was 80% and 77% and 72% and 76% and the “Population Normal (%)” value [3] was 88% and 92% and 91%. The “Population Pyknosed Nuclei (%)” value [3] was 14% [middle of 4 runs], the “Population Tubulin-Different-Phenotype (%)” value [3] was 2% and 3% and the “Population Apoptotic (%)” value [4] was 12% and 6% and 9%. For the same compound, the “Population Fragmented Nuclei (%)” value [4] was 8% and 14%, the “Population Healthy Nuclei (%)” value [4] was 86% and 81% and 85% and the “Population Hoechst High Intensity Objects (%)” value [4] was 1% and 3% and 2%. The “Population Membrane Permeable-Phenotype (%)” value [4] was 1% and 0%, the “Population Mitochondria Different-Phenotype (%)” value [4] was 7% and the “Population Mitotic Cells (%)” value [4] was 87% and 93% and 90%. For the same compound, the “Population Normal (%)” value [4] was 98% and 96% and 97%, the “Population Pyknosed Nuclei (%)” value [4] was 4% and 3% and the “Population Tubulin-Different-Phenotype (%)” value [4] was 4% and 1%. For the same compound, the “Population Apoptotic (%)” value [5] was 10% and 29%, the “Population Fragmented Nuclei (%)” value [5] was 12% and 13% and the “Population Healthy Nuclei (%)” value [5] was 79%. The “Population Hoechst High Intensity Objects (%)” value [5] was 7% and 8%, the “Population Membrane Permeable-Phenotype (%)” value [5] was 8% and 7% and the “Population Mitochondria Different-Phenotype (%)” value [5] was 2% and 4%. For the same compound, the “Population Mitotic Cells (%)” value [5] was 89% and 70%, the “Population Normal (%)” value [5] was 92% and 91% and the “Population Pyknosed Nuclei (%)” value [5] was 8% and 7%. For the same compound, the “Population Tubulin-Different-Phenotype (%)” value [5] was 2% and 4%, the “Population Apoptotic (%)” value [6] was 7% and the “Population Fragmented Nuclei (%)” value [6] was 24% and 32%. The “Population Healthy Nuclei (%)” value [6] was 73% and 65%, the “Population Hoechst High Intensity Objects (%)” value [6] was 3% and 4% and the “Population Membrane Permeable-Phenotype (%)” value [6] was 5% and 3%. For the same compound, the “Population Mitochondria Different-Phenotype (%)” value [6] was 1% and 0%, the “Population Mitotic Cells (%)” value [6] was 92% and the “Population Normal (%)” value [6] was 96% and 95%. The “Population Pyknosed Nuclei (%)” value [6] was 1%, the “Population Apoptotic (%)” value [7] was 22% [middle of 4 runs] and the “Population Fragmented Nuclei (%)” value [7] was 15% [middle of 4 runs]. For the same compound, the “Population Healthy Nuclei (%)” value [7] was 80% and 78% and 81% and 79%, the “Population Hoechst High Intensity Objects (%)” value [7] was 5% and 3% and 6% and the “Population Membrane Permeable-Phenotype (%)” value [7] was 10% and 7%. For the same compound, the “Population Mitochondria Different-Phenotype (%)” value [7] was 2% and 3%, the “Population Mitotic Cells (%)” value [7] was 77% and 76% and 82% and 79% and the “Population Normal (%)” value [7] was 94% and 96% and 93%. For the same compound, the “Population Pyknosed Nuclei (%)” value [7] was 4% and 5% and 6% and 7%, the “Population Tubulin-Different-Phenotype (%)” value [7] was 4% and 5% and the “Population Fragmented Nuclei (%)” value [8] was 30% [middle of 4 runs]. The “Population Healthy Nuclei (%)” value [8] was 73% and 69% and 60% and 67%, the “Population Hoechst High Intensity Objects (%)” value [8] was 4% and the “Population Membrane Permeable-Phenotype (%)” value [8] was 3% and 2%. The “Population Mitochondria Different-Phenotype (%)” value [8] was 1% and 0%, the “Population Mitotic Cells (%)” value [8] was 87% and 96% and 93% and 98% and the “Population Normal (%)” value [8] was 95%. For the same compound, the “Population Pyknosed Nuclei (%)” value [8] was 1% and 2% and the “Population Tubulin-Different-Phenotype (%)” value [8] was 2%.
